Values belong to the compound of their own block, whether it stands above or below them.
Tests used:
[1] = Drug level in HEPES buffer treated with 200 uM (S)-4-sulfamoylphenyl 3-(2-amino-4-methylpentanamido)propane-1-sulfonate in presence of aeromonas proteolytica aminopeptidase by spectrophotometry; type: ADME; details: vibrio proteolyticus
In short: (§1)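 Each substrate (50 or 200 μM) was incubated with AAP (1.05 units/mL) in 50 mM HEPES (pH 8.0) containing 2% DMSO for varying periods. Release of the corresponding phenol was monitored over time.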

[2] = Drug level in HEPES buffer treated with 2 mM (S)-2-methylquinolin-8-yl 3-(2-amino-4-methylpentanamido)propane-1-sulfonate for 12 hrs in presence of aeromonas proteolytica aminopeptidase by spectrophotometry; type: ADME; details: vibrio proteolyticus
[3] = Drug level in HEPES buffer treated with 50 uM (S)-2-methylquinolin-8-yl 3-(2-amino-4-methylpentanamido)propane-1-sulfonate in presence of aeromonas proteolytica aminopeptidase by spectrophotometry; type: ADME; details: vibrio proteolyticus; in short: as §1
[4] = Drug level in HEPES buffer treated with 200 uM (S)-4-chlorophenyl 3-(2-amino-4-methylpentanamido)propane-1-sulfonate in presence of aeromonas proteolytica aminopeptidase by spectrophotometry; type: ADME; details: vibrio proteolyticus
In short: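 Compound at 200 μM incubated for a given period with Aeromonas proteolytica aminopeptidase (1.05 units/mL) in 50 mM HEPES, pH 8.0, containing 2% DMSO. Liberation of the corresponding phenol was followed over time to evaluate the intramolecular cyclization rate k₂.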

[5] = Drug level in HEPES buffer treated with 200 uM (S)-4-(trifluoromethyl)phenyl 3-(2-amino-4-methylpentanamido)propane-1-sulfonate in presence of aeromonas proteolytica aminopeptidase by spectrophotometry; type: ADME; details: vibrio proteolyticus; in short: as §1
Serum [6] = assay: Drug level in human serum treated with 5 mM (S)-2-methylquinolin-8-yl 3-(2-amino-4-methylpentanamido)propane-1-sulfonate after 24 hrs by HPLC analysis; type: ADME, cell-free
Liver = assay: Drug level in CD1 mouse liver S9 fraction treated with 5 mM (S)-2-methylquinolin-8-yl 3-(2-amino-4-methylpentanamido)propane-1-sulfonate after 3 hrs by HPLC analysis; type: ADME, subcellular; details: s9, 3 h
[7] = Retention time of compound by HPLC analysis; type: physicochemical
[8] = Inhibition of aeromonas proteolytica aminopeptidase at 5 uM incubated at pH 8 and 30 degC followed by addition of 50 uM L-leucine-p-nitroanilide substrate by spectrophotometry; details: vibrio proteolyticus, pH 8, 5 µM
In short: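 The prodrug (5 μM) was preincubated with AAP (0.02 units/mL) at pH 8.0 and 30 °C for set times in 10 mM HEPES (pH 8.0) containing 2% DMSO. L-leucine-p-nitroanilide (50 μM) was then added, and its hydrolysis was followed at 25 °C by ΔAbs405 from released p-nitroaniline (ε405 = 10300). In the control, the prodrug was preincubated without enzyme, and AAP was added together with the substrate.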

[9] = Drug metabolism in HEPES buffer assessed as aeromonas proteolytica aminopeptidase-mediated compound hydrolysis at 2 mM by spectrophotometry; type: ADME; details: vibrio proteolyticus, 2000 µM
[10] = Drug metabolism in HEPES buffer assessed as aeromonas proteolytica aminopeptidase-mediated 4-chlorophenol formation at 200 uM by spectrophotometry; type: ADME; details: vibrio proteolyticus; in short: as §1
[11] = Drug metabolism in HEPES buffer assessed as aeromonas proteolytica aminopeptidase-mediated Isothiazolidine 1,1-dioxide formation at 200 uM by spectrophotometry; type: ADME; details: vibrio proteolyticus
[12] = Dissociation constant, pKa of the compound; type: physicochemical
[13] = Drug metabolism in HEPES buffer assessed as aeromonas proteolytica aminopeptidase-mediated 4-(trifluoromethyl)phenol formation at 200 uM by spectrophotometry; type: ADME; details: vibrio proteolyticus; in short: as §1
Serum [14] = assay: Metabolic stability in human serum assessed as compound decomposed at 5 mM by HPLC analysis; type: ADME; details: 5000 µM
[15] = Metabolic stability in CD1 mouse liver S9 fraction assessed as compound remaining at 5 mM by HPLC analysis; type: ADME, subcellular; details: read-out: Stability
[16] = Drug metabolism in HEPES buffer assessed as aeromonas proteolytica aminopeptidase-mediated 5-chloroquinolin-8-yl 3-chloropropane-1-sulfonate formation at 2 mM after 12 hrs by spectrophotometry; type: ADME; details: vibrio proteolyticus, 2000 µM
[17] = Drug metabolism in HEPES buffer assessed as aeromonas proteolytica aminopeptidase-mediated 5-chloroquinolin-8-yl 4-chlorobutane-1-sulfonate formation at 2 mM after 12 hrs by spectrophotometry; type: ADME; details: vibrio proteolyticus, 2000 µM
[18] = Metabolic stability in human serum assessed as compound decomposed at 5 mM after 24 hrs by HPLC analysis; type: ADME; details: read-out: Drug metabolism
[19] = Drug metabolism in HEPES buffer assessed as aeromonas proteolytica aminopeptidase-mediated 2-methylquinolin-8-ol formation at 2 mM after 12 hrs by spectrophotometry; type: ADME; details: vibrio proteolyticus, 2000 µM
[20] = Drug metabolism in HEPES buffer assessed as aeromonas proteolytica aminopeptidase-mediated Isothiazolidine 1,1-dioxide formation at 2 mM after 12 hrs by spectrophotometry; type: ADME; details: vibrio proteolyticus, 2000 µM
[21] = Drug metabolism in HEPES buffer assessed as aeromonas proteolytica aminopeptidase-mediated 2-methylquinolin-8-ol formation at 50 uM by spectrophotometry; type: ADME; details: vibrio proteolyticus; in short: as §1
[22] = Drug metabolism in HEPES buffer assessed as aeromonas proteolytica aminopeptidase-mediated Isothiazolidine 1,1-dioxide formation at 50 uM by spectrophotometry; type: ADME; details: vibrio proteolyticus
Serum [23] = assay: Drug metabolism in human serum assessed as 2-methylquinolin-8-ol formation at 5 mM after 24 hrs by HPLC analysis; type: ADME, cell-free; details: 5000 µM
Serum [24] = assay: Drug metabolism in human serum assessed as 2-methylquinolin-8-yl 3-aminopropane-1-sulfonate formation at 5 mM after 24 hrs by HPLC analysis; type: ADME, cell-free; details: 5000 µM
[25] = Drug metabolism in CD1 mouse S9 fraction assessed as 2-methylquinolin-8-yl 3-aminopropane-1-sulfonate formation at 5 mM after 3 hrs by HPLC analysis; type: ADME, Liver; details: s9, 3 h, 5000 µM
[26] = Drug metabolism in HEPES buffer assessed as aeromonas proteolytica aminopeptidase-mediated compound hydrolysis at 1.3 mM by spectrophotometry; type: ADME; details: vibrio proteolyticus, 1300 µM
[27] = Drug metabolism in HEPES buffer assessed as aeromonas proteolytica aminopeptidase-mediated 4-hydroxybenzenesulfonamide formation at 200 uM by spectrophotometry; type: ADME; details: vibrio proteolyticus; in short: as §1
[28] = Inhibition of aeromonas proteolytica aminopeptidase using L-leucine-p-nitroanilide as substrate by spectrophotometry; set-up: species or system Vibrio proteolyticus

Structure (SMILES): NS(=O)(=O)c1ccc(O)cc1
Drug metabolism [1]: metabolite_detected

Structure (SMILES): O=S1(=O)CCCN1
Drug metabolism [2]: metabolite_detected
Drug metabolism [3]: metabolite_detected
Drug metabolism [4]: metabolite_detected
Drug metabolism [5]: metabolite_detected
Drug metabolism [1]: metabolite_detected

Structure (SMILES): Cc1ccc2cccc(OS(=O)(=O)CCCN)c2n1
Drug metabolism (Serum [6]): metabolite_detected
Drug metabolism (Liver): metabolite_detected
Retention_time [7]: 6.5 min

Structure (SMILES): CC(C)C[C@H](N)C(=O)NCCCS(=O)(=O)Oc1ccc(Cl)c2cccnc12
inhibition (INH) [8]: Active

Structure (SMILES): Cc1ccc2cccc(OS(=O)(=O)CCCCNC(=O)[C@@H](N)CC(C)C)c2n1
Drug metabolism [9]: metabolite_detected

Structure (SMILES): CC(C)C[C@H](N)C(=O)NCCCS(=O)(=O)Oc1ccc(Cl)cc1
Drug metabolism [10]: metabolite_detected
Drug metabolism [11]: metabolite_detected
pKa [12]: 9.6

Structure (SMILES): CC(C)C[C@H](N)C(=O)NCCCS(=O)(=O)Oc1ccc(C(F)(F)F)cc1
Drug metabolism [13]: metabolite_detected
Drug metabolism [11]: metabolite_detected
pKa [12]: 8.9

Structure (SMILES): Cc1ccc2cccc(OS(=O)(=O)CCCN=[N+]=[N-])c2n1
Stability (Serum [14]): Stable
remaining [15]: 88%
Retention_time [7]: 17.5 min

Structure (SMILES): CC(C)C[C@H](N)C(=O)NCCCS(=O)(=O)Oc1ccc(S(N)(=O)=O)cc1
Drug metabolism [27]: metabolite_detected
Drug metabolism [11]: metabolite_detected
pKa [12]: 8.3

Structure (SMILES): Oc1ccc(Cl)c2cccnc12 [CLOXYQUIN]
Ki [28]: 190 nM

Structure (SMILES): Oc1ccc(Cl)cc1 [PARACHLOROPHENOL]
Drug metabolism [4]: metabolite_detected

Further lines, results first:

inhibition (INH) [8]: Active
Structure (SMILES): CC(C)C[C@H](N)C(=O)NCCCCS(=O)(=O)Oc1ccc(Cl)c2cccnc12

Drug metabolism [16]: metabolite_notdetected
Drug metabolism [17]: metabolite_notdetected
metabolised at 24 h, 5000 µM [18]: 35%
Drug metabolism [19]: metabolite_detected
Drug metabolism [20]: metabolite_detected
Drug metabolism [21]: metabolite_detected
Drug metabolism [22]: metabolite_detected
pKa [12]: 10.9
Drug metabolism (Serum [23]): metabolite_detected
Drug metabolism (Serum [24]): metabolite_detected
Drug metabolism [25]: metabolite_detected
Retention_time [7]: 21 min
Structure (SMILES): Cc1ccc2cccc(OS(=O)(=O)CCCNC(=O)[C@@H](N)CC(C)C)c2n1

Drug metabolism [26]: metabolite_detected
Structure (SMILES): Cc1ccc2cccc(OS(=O)(=O)CCNC(=O)[C@@H](N)CC(C)C)c2n1

Drug metabolism [5]: metabolite_detected
Structure (SMILES): Oc1ccc(C(F)(F)F)cc1

Drug metabolism [2]: metabolite_detected
Drug metabolism (Serum [6]): metabolite_detected
Drug metabolism [3]: metabolite_detected
Retention_time [7]: 4.6 min
Structure (SMILES): Cc1ccc2cccc(O)c2n1 [8-HYDROXY QUINALDINE]
